This is an account of results in ChEMBL document CHEMBL1129554, “6-Substituted and 5,6-disubstituted derivatives of uridine: stereoselective synthesis, interaction with uridine phosphorylase, and in vitro antitumor activity” (J Med Chem, 1996).

As a reminder, the IC50 is the concentration needed to halve the response being measured. Read a low IC50 as greater potency in that assay. The term Km denotes the concentration of substrate that gives half-maximal velocity. By Vmax is commonly meant the top rate of the reaction or transport when substrate is in excess.

Converted amounts (≈) assume the structure as drawn.

One data set deals with IM-9. Description: In vitro antitumor activity in IM-9 cell lines. Type of data set: functional, cell-based. Particulars: Homo sapiens. Put shortly: (§1)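 Cytotoxicity was measured as inhibition of [¹⁴C]-L-leucine incorporation into protein. Triplicate cultures held 2 × 10⁴ cells/well, or 10⁵ PHA-stimulated peripheral blood lymphocytes, in RPMI 1640 with 10% FCS, 5% CO₂, 37 °C. Label (0.5 µCi/mL) was present for the final 24 h of a 3-day culture (4 days for PHA-Ly). Protein was precipitated with perchloric acid and counted. IC50 (µg/mL) was taken from dose-response curves.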

The test system of a further data set is U-937. The data set can be described thus: In vitro antitumor activity in U-937 cell lines. The class given is functional, cell-based. Particulars: Homo sapiens. Put shortly: as §1
The nature of data set [1]: Catalytical constant (app Km)of the compound was evaluated at pH 6. Type of data set: ADME. The note with it: read-out: Km app. Put shortly:
(§2)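 Homogeneous E. coli uridine phosphorylase in 50 mM phosphate buffer at 37 °C. pH 6 was used for 5-fluoro analogues and pH 7.5 for the others, so the neutral form predominates. Phosphorolysis was followed spectrophotometrically as the decrease in absorbance, 285 nm for 5-fluoro and 280 nm for the rest. Initial rates were taken over 20 s. Apparent Km and Vmax came from a Wilkinson fit, and efficacy = Vmax/Km.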

The subject of another data set is PHA-Ly. The data set can be described thus: IIn vitro antitumor activity in PHA-Ly cell lines. The class given is functional, cell-based. The note with it: Homo sapiens. Put shortly:
as §1

Data set [2] in a line: Catalytical constant (Vmax) was evaluated. Type of data set: ADME. The method in brief:
as §2

The nature of data set [3]: Efficacy was determined as ratio of Vmax to that of Km. The class given is ADME. Put shortly: as §2
The next data set relates to K562. Description: In vitro antitumor activity in K-562 cell lines. Type of data set: functional, cell-based. The note with it: Homo sapiens. Put shortly: as §1
The next data set relates to MOLT-3. The data set can be described thus: In vitro antitumor activity in MOLT-3 cell lines. The class given is functional, cell-based. The note with it: Homo sapiens. Put shortly:
as §1

Data set [4] can be described thus: Catalytical constant (app Km)of the compound was evaluated at pH 7.5. The class given is ADME. The note with it: read-out: Km app. Put shortly: as §2

In the case of `O=c1[nH]c(=O)n([C@@H]2O[C@H](CO)[C@@H](O)[C@H]2O)c(CF)c1F`, the half-inhibitory concentration (IC50) in the data set on IM-9 is above 10 µg/mL; in the data set with U-937, 3.7 µg/mL (≈ 12.6 µM); with PHA-Ly, 4.5 µg/mL (≈ 15.3 µM); in the data set with K562, above 10 µg/mL; with MOLT-3, 3.5 µg/mL (≈ 11.9 µM). In data set [1], the Km was found to be 979 µM. In addition, the Vmax in data set [2] is 57 uM min-1 (mg of protein)-1. Besides, the Efficacy in data set [3] is recorded as 0.06.

Consider `CCCc1cc(=O)[nH]c(=O)n1C1O[C@H](CO)[C@@H](O)[C@H]1O` (some centres undefined), for which the Km in data set [4] was determined as 1150 µM. Moreover, the maximal velocity (Vmax) in [2] is 40 uM min-1 (mg of protein)-1. For the same compound, the Efficacy in [3] is recorded as 0.03.

As for `O=c1cc(CF)n(C2O[C@H](CO)[C@@H](O)[C@H]2O)c(=O)[nH]1` (some centres undefined), the IC50 in the data set with IM-9 is 9.9 µg/mL (≈ 35.8 µM); with U-937 it was above 10 µg/mL; in the data set with PHA-Ly, above 10 µg/mL; with K562, above 10 µg/mL; in the data set with MOLT-3, above 10 µg/mL. Further, in data set [4], the Km stood at 300 µM. Also, in data set [2], the maximal velocity (Vmax) was 297 uM min-1 (mg of protein)-1. For the same compound, in data set [3], the Efficacy stood at 0.99.

Consider `O=c1[nH]c(=O)n(C2O[C@H](CO)[C@@H](O)[C@H]2O)c(CO)c1F` (some centres undefined), for which the IC50 worked out at 3 µg/mL (≈ 10.3 µM) in the data set with IM-9; 3.7 µg/mL (≈ 12.7 µM) with U-937; 2.8 µg/mL (≈ 9.58 µM) in the data set with PHA-Ly; 4.9 µg/mL (≈ 16.8 µM) with K562; 1.2 µg/mL (≈ 4.11 µM) in the data set with MOLT-3. The Km in [1] was 4000 µM. In addition, the Vmax in [2] was 370 uM min-1 (mg of protein)-1. For the same compound, the Efficacy in data set [3] was found to be 0.09.

In the case of `O=c1cc(CO)n(C2O[C@H](CO)[C@@H](O)[C@H]2O)c(=O)[nH]1` (some centres undefined), the IC50 was above 10 µg/mL in the data set with IM-9; above 10 µg/mL in the data set on U-937; 98 µg/mL (≈ 357 µM) in the data set on PHA-Ly; above 10 µg/mL with K562; above 10 µg/mL in the data set on MOLT-3. Further, in data set [4], the Michaelis-Menten constant (Km) turned out to be 476 µM. Besides, in data set [2], the maximal velocity (Vmax) is reported as 254 uM min-1 (mg of protein)-1. Also, the Efficacy in data set [3] is on record as 0.53.

Turning to `CCc1cc(=O)[nH]c(=O)n1C1O[C@H](CO)[C@@H](O)[C@H]1O` (some centres undefined), in [4], the Michaelis constant (Km) was determined as 1200 µM. Also, in [2], the Vmax is listed as 175 uM min-1 (mg of protein)-1. The Efficacy in [3] was found to be 0.15.

As to `Cc1c(F)c(=O)[nH]c(=O)n1C1O[C@H](CO)[C@@H](O)[C@H]1O` (some centres undefined), the IC50 in the data set with IM-9, with U-937, in the data set on PHA-Ly, in the data set with K562 and in the data set with MOLT-3 was above 10 µg/mL in each case. In [1], the Michaelis-Menten constant (Km) came out at 1360 µM. The maximum rate (Vmax) in data set [2] was 67 uM min-1 (mg of protein)-1. Further, in data set [3], the Efficacy stood at 0.05.

For the compound `O=c1[nH]c(=O)n([C@@H]2O[C@H](CO)[C@@H](O)[C@H]2O)cc1F` [5-FLUOROURIDINE], the IC50 in the data set on IM-9 is below 0.01 µg/mL; with U-937 it was below 0.01 µg/mL; in the data set on PHA-Ly it was below 0.1 µg/mL; in the data set on K562, 0.026 µg/mL (≈ 0.0992 µM); with MOLT-3, below 0.01 µg/mL. Further, in data set [1], the Km amounted to 152 µM. For the same compound, in data set [2], the Vmax is given as 323 uM min-1 (mg of protein)-1. For the same compound, in data set [3], the Efficacy is 2.1.

`O=c1[nH]cc(F)c(=O)[nH]1` [FLUOROURACIL]: the IC50 amounted to 0.34 µg/mL (≈ 2.61 µM) in the data set with IM-9; 0.5 µg/mL (≈ 3.84 µM) with U-937; 1.4 µg/mL (≈ 10.8 µM) in the data set on PHA-Ly; 4.3 µg/mL (≈ 33.1 µM) in the data set with K562; 1.2 µg/mL (≈ 9.23 µM) in the data set with MOLT-3.
